An excerpt weighted towards active compounds, which were near 5.9% of everything screened.
Pf Dd2 growth – P. falciparum Dd2 growth inhibitors, primary screen, SYBR Green fluorescence, single dose replicates; 72 h; stronger effect = lower value; activity change, % at 10 µM; 2.3% of 94,000 active; in the data active = activity change below about -80%; inconclusive = no clear call, values can overlap the other calls
IDH1 mut inh – inhibitors of IDH1 R132H reductase, primary screen, biochemical, plate reader, single point; 0.18% of 70,000 active; inhibition, % at 10 µM; Isocitrate dehydrogenase [NADP] cytoplasmic (Homo sapiens), O75874; diaphorase/resazurin fluorescence, 60 min; in the data active = inhibition above about 34%; inconclusive = no clear call, values can overlap the other calls; inactive = below about 11%;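 also: 0% = DMSO and 100% = no enzyme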
Target sequence (O75874 whole entry R132H): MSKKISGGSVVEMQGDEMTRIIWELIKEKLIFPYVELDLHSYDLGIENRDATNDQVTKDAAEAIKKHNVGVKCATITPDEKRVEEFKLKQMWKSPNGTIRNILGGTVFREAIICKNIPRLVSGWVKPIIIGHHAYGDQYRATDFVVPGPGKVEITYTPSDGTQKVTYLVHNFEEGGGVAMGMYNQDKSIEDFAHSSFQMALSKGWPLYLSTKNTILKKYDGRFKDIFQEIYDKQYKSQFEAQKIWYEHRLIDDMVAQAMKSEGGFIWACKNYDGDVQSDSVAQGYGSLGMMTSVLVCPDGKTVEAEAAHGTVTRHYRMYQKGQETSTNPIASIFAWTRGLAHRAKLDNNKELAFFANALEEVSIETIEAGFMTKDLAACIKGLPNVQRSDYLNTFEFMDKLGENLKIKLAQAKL
T cruzi growth-1 – T. cruzi intracellular proliferation inhibitors, primary screen, cell-based, beta-gal Tulahuen parasites, NIH3T3 host, luminescence; T. cruzi beta-gal in NIH3T3, GalScreen luminescence, 90 h; inhibition, % at 8.34 µM; 5.9% of 77,000 active; AID 624255, 2012;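 active = mean inhibition above about 93%, with at least 55% of replicates each passing it, limit read from the data, passing the limit was not always enough; inconclusive = only one of those two conditions holds; inactive = neither condition holds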
KDM4C inh – inhibitors of GASC-1 (KDM4C) histone demethylase, primary screen, biochemical, single concentration HTS; Lysine-specific demethylase 4C (Homo sapiens), Q9H3R0; GST-KDM4C 2-372, H3K9me3 peptide, LANCE TR-FRET; inhibition, % at 12.5 µM; 0.15% of 96,000 active;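 active = mean replicate inhibition above about 25%, with at least 55% of replicates also reaching it, limit read from the data, passing the limit was not always enough; inconclusive = only one of those two conditions met; inactive = neither condition met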
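System – N-terminal GST-fused human GASC-1 (KDM4C) fragment, residues 2-372 · Input – enzyme final amount 10 nM · Technique – LANCE TR-FRET, Eu antibody, ULight-streptavidin, EDTA, ex 340 nm, em 618/671 nm · Medium – HEPES buffer, pH 7.5, plus ascorbate · Incubation – enzyme reaction 30 min, then detection 60 min, both room temperature · Reagent – H3K9me3 peptide with Fe(II)/2OG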
T cruzi growth-2 – T. cruzi intracellular proliferation inhibitors, confirmation, cell-based, NIH3T3 host, beta-gal parasite, luminescence, cherry-pick; T. cruzi beta-gal in NIH3T3, GalScreen luminescence, 90 h; AID 651739, 2012; shares compounds with T cruzi growth-1; inhibition, % at 8.35 µM; 72% of 5,600 active;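 active = mean replicate inhibition above about 95% and at least 55% of replicates individually reaching it, limit read from the data; inconclusive = only one of the two criteria is met; inactive = neither criterion is met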
T cruzi growth-3 – inhibitors of intracellular T. cruzi replication, confirmation, NIH3T3 host cells, beta-gal parasites, cherry-pick, set 2. shares compounds with T cruzi growth-1. T. cruzi beta-gal in NIH3T3, GalScreen luminescence, 90 h. inhibition, % at 2.09 µM. 21% of 5,600 active;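 active = mean inhibition above about 95%, with at least 55% of replicates also reaching it, limit read from the data; inconclusive = meets just one of the two conditions; inactive = meets neither condition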;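 also: plate controls were neutral control median for no effect and positive control median for full effect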
NIH3T3 tox – cytotoxicity in mouse NIH/3T3 fibroblasts, confirmation, cytotoxicity control for T. cruzi proliferation inhibitor project, cell-based, cherry-pick, single point; 14% of 5,600 active; NIH/3T3 viability, CellTiter-Glo ATP luminescence, 90 h; shares compounds with T cruzi growth-1; AID 651742, 2012; cytotoxicity (signal decrease), % at 8.35 µM;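 active = mean signal decrease across replicates above about 35% based on untreated-well scatter, with enough replicates individually passing, limit read from the data; inconclusive = no rule stated though some were filed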;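 also: 0% = median of neutral control wells and 100% = median of positive control wells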
NIH3T3 tox 2 – NIH/3T3 fibroblast cytotoxicity, confirmation, cytotoxicity control, cell-based, cherry-pick, single point, set 2; NIH/3T3 viability, CellTiter-Glo ATP luminescence, 90 h; AID 651744, 2012; 56% of 5,600 active; shares compounds with T cruzi growth-1; inhibition, % at 24.9 µM;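 active = mean loss of cell viability signal at or above a set limit, and enough replicates individually reaching it; inconclusive = meets only the mean limit or only the replicate share; inactive = meets neither condition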;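 also: 0% = median of neutral control wells and 100% = median of positive control wells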
* hit, by the source's call; ? = inconclusive; . = no result given.

SMILES	Pf Dd2 growth	IDH1 mut inh	T cruzi growth-1	KDM4C inh	T cruzi growth-2	T cruzi growth-3	NIH3T3 tox	NIH3T3 tox 2
C[C@@H]1CCCCO[C@H](CN(C)C(=O)Nc2cccc3ccccc23)[C@@H](C)CN([C@H](C)CO)C(=O)c2cc(NC(=O)Cc3ccccc3)ccc2O1	-39	0	23	-2	.	.	.	.
Cc1cccc(S(=O)(=O)N2C[C@@H](O)COC[C@@H]3O[C@@H](CC(=O)Nc4ccc(-c5ccccc5)cc4)CC[C@H]32)c1	-61	.	72	-1	.	.	.	.
C[C@H](CO)N1C[C@H](C)[C@H](CN(C)S(=O)(=O)c2ccccc2F)Oc2cc(-c3ccncc3)ccc2S1(=O)=O	-36	0	.	1	.	.	.	.
C[C@H](CO)N1C[C@H](C)[C@H](CN(C)Cc2ccncc2)Oc2cc(-c3ccccc3)ccc2S1(=O)=O	-40	0	95*	1	105*	99*	24	40*
O=C(Cc1ccccn1)N[C@@H]1CC[C@H](CCn2cc(-c3cccnc3)nn2)O[C@@H]1CO	-1	-1	-19	2	.	.	.	.
Cc1cc(C(=O)Nc2cccc3c2O[C@H](CN(C)C)[C@@H](C)CN([C@H](C)CO)C3=O)n(C)n1	15	.	13	0	.	.	.	.
O=S(=O)(c1ccccc1)N1CCCCN2[C@H](CO)[C@@H](c3ccc(C#Cc4cccnc4)cc3)[C@H]2C1	-37	.	?	.	110*	62	25	79*
C[C@H]1CN([C@@H](C)CO)C(=O)Cc2cc(NC(=O)Nc3cccc4ccccc34)ccc2O[C@@H]1CN(C)Cc1ccc(-c2ccccc2)cc1	-34	0	102*	1	109*	107*	1	3
O=C(Nc1ccc(F)cc1)N[C@@H]1CC[C@H](CCNC(=O)c2ccccc2F)O[C@@H]1CO	-29	.	.	4	.	.	.	.
C[C@H]1CN([C@@H](C)CO)C(=O)c2cccc(NS(C)(=O)=O)c2O[C@H]1CN(C)Cc1ccc(C(=O)Nc2ccccc2N)cc1	-6	0	79	0	.	.	.	.
C[C@H]1CCCCO[C@@H](CN(C)Cc2ccc(C(F)(F)F)cc2)[C@@H](C)CN([C@@H](C)CO)C(=O)c2cc(NC(=O)c3ccccc3)ccc2O1	-59	.	63	0	.	.	.	.
CC1C=NC(S(=O)(=O)N2CC[C@@H]3[C@@H](CO)N(C)c4ccc(-c5cccc(F)c5)cc4[C@@H]32)=N1 (some centres undefined)	7	.	103*	1	104*	86	19	-7
COCC(=O)NC[C@@H]1[C@H](c2ccc(C3=CCCC3)cc2)[C@@H](CO)N1C(C)=O	10	.	108*	1	-26	-22	-2	-2
CN(C)CC#Cc1ccc([C@@H]2[C@@H](CO)N3CCCCN(C(=O)Nc4ccc(F)cc4)C[C@@H]23)cc1	-20	.	?	4	106*	82	2	?
N#Cc1cccc(-c2ccc3c(c2)[C@@H]2[C@@H](CCN2Cc2cncnc2)[C@@H](CO)N3)c1	-53	.	105*	1	89	51	-2	12
CCC(=O)N1CCCCN2[C@H](C1)[C@H](c1ccc(/C=C/c3ccccc3)cc1)[C@@H]2CO	-3	.	105*	-2	78	14	25	103*
C[C@@H]1CN([C@H](C)CO)C(=O)c2cc(NC(=O)c3ccccc3)ccc2O[C@@H](C)CCCCO[C@H]1CN(C)Cc1ccccc1	-78	.	103*	0	113*	68	4	89*
CC(=O)N1CC2(C1)[C@@H](c1ccccc1)[C@@H](CO)N2Cc1ccccc1F	-4	.	.	.	.	.	.	.
COCC(=O)N1CCCCN2[C@@H](CO)[C@@H](c3ccc(C#Cc4ccc(OC)cc4)cc3)[C@@H]2C1	-49	.	71	-1	.	.	.	.
C[C@@H]1CCCCO[C@@H](CN(C)S(=O)(=O)c2ccc(F)cc2)[C@@H](C)CN([C@@H](C)CO)C(=O)c2cc(NS(=O)(=O)c3ccc(Cl)cc3)ccc2O1	-73	5	103*	0	103*	74	3	53*
COc1ccc2c3c([nH]c2c1)[C@@H](CO)N(Cc1cc(F)ccc1F)CC31CN(C(C)=O)C1	-74	.	.	0	.	.	.	.
O=C(c1ccncc1)N1CCCCN2[C@H](CO)[C@H](c3ccc(-c4ccccc4)cc3)[C@@H]2C1	46	.	119*	-1	82	6	-9	18
CN(C)CC(=O)Nc1ccc2c(c1)[C@@H]1C[C@H](CC(=O)NCc3ccccn3)O[C@@H](CO)[C@@H]1O2	28	0	.	1	.	.	.	.
O=C(C[C@@H]1CC[C@@H]2[C@H](COC[C@H](O)CN2Cc2ccc3c(c2)OCO3)O1)N1CCOCC1	5	.	18	1	.	.	.	.
C[C@@H]1CCCCO[C@@H](CN(C)S(=O)(=O)c2ccc(F)cc2)[C@H](C)CN([C@H](C)CO)C(=O)c2cc(NC(=O)C3CCCCC3)ccc2O1	-72	.	101*	0	107*	65	13	-8
C[C@@H]1CN([C@H](C)CO)C(=O)c2cccc(NC(=O)c3ccc(-c4nccs4)cc3)c2O[C@H]1CN(C)C(=O)Nc1ccc(C(F)(F)F)cc1	-11	.	115*	?	100*	72	28	72*
CN(C)c1ccc2c(c1)[C@H]1C[C@H](CC(=O)NCc3ccc(-c4ccccc4)cc3)O[C@H](CO)[C@H]1O2	-45	.	.	3	.	.	.	.
Cn1c(=O)c2c(n(C)c1=O)n(C)c(=O)n2C	.	0	.	.	.	.	.	.
CN1[C@@H]2c3ccc(-c4ccncc4)c(=O)n3C[C@@H]2[C@@H](CO)[C@@H]1C(=O)NC1Cc2ccccc2C1	-4	.	16	3	.	.	.	.
C[C@@H]1CN([C@@H](C)CO)C(=O)CCCn2nncc2CO[C@@H]1CN(C)CC1CCCCC1	2	0	-15	-4	.	.	.	.
